Experiments:
Renin [1] = biological target: T1, Renin (Homo sapiens, UniProt P00797); assay: Compound was evaluated for the inhibitory concentration against human plasma renin at pH 7.4; format: cell-free
T1 sequence (P00797 whole entry): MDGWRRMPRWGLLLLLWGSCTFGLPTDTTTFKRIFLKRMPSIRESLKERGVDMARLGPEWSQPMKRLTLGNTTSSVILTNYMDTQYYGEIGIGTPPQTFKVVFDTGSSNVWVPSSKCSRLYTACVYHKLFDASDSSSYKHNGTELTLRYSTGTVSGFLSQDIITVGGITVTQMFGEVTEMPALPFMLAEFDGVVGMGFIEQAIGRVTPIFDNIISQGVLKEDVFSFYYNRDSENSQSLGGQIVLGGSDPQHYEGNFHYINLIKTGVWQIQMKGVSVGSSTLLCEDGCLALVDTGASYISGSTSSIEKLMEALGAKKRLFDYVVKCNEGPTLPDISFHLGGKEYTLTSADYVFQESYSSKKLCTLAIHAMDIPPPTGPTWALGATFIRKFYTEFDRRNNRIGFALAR
Method in brief: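 Renin inhibition assayed in human plasma, with plasma renin as the enzyme source, at pH 7.4. IC50 reported in nM.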

Renin [2] = biological target: T1, Renin; assay: Compound was evaluated for the inhibitory concentration against purified human renal renin at pH 6.5
Cathepsin D (Bos taurus) [3] = biological target: T2, Cathepsin D (Bos taurus) (UniProt P80209); assay: Inhibitory activity against cathepsin D in bovine at 1*10e-5 M concentration.
T2 sequence (whole entry): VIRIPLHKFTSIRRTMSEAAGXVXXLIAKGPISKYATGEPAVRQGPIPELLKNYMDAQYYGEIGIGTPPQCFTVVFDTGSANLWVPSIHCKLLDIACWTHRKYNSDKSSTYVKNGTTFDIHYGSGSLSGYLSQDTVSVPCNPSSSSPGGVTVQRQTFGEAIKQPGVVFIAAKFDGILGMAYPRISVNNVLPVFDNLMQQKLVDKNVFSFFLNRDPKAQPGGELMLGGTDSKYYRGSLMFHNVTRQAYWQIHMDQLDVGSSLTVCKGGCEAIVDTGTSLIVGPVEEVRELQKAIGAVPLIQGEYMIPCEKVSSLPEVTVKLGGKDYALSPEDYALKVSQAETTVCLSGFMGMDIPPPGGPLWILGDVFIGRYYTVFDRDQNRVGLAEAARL
Method in brief: (§1)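 Bovine or human cathepsin D, assayed at pH 3.0; percent inhibition recorded with inhibitor at 1 × 10^-5 M, and also at 1 × 10^-7 M.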

Pepsin A (Sus scrofa) = Pepsin A (Sus scrofa) (UniProt P00791); assay: Inhibitory activity against pepsin in porcine at 1*10e-5 M concentration.; format: functional
Sequence of Pepsin A (Sus scrofa) (P00791 60-385 limits assumed): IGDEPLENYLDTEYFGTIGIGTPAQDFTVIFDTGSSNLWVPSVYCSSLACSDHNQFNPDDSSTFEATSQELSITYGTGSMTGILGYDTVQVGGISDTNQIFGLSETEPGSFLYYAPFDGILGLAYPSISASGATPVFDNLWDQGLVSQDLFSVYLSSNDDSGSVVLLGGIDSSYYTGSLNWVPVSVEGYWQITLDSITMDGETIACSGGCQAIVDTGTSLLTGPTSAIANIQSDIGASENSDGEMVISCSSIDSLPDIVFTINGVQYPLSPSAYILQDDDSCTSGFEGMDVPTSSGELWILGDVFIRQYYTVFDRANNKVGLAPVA
Method in brief: (§2)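 Human or porcine pepsin, assayed at pH 2.0; percent inhibition recorded with inhibitor at 1 × 10^-5 M.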

Rattus norvegicus [4] = assay: Upon intraduodenal administration in rats at a dose of 10 mg/kg, portal plasma levels calculated after 10 min.; format: functional, organism-based; parameters: dose 10 mg/kg
Method in brief: (§3)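 Anesthetized rats given 10 mg/kg intraduodenally. Blood sampled at 10 and 30 min from the portal vein and from the systemic circulation. Drug level in plasma measured by renin inhibition assay, reported in ng/mL as mean ± SE, n = 3 (some groups 5 or 6).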

Rattus norvegicus [5] = assay: Upon intraduodenal administration in rats at a dose of 10 mg/kg, systemic plasma levels calculated after 10 min.; format: functional, organism-based; parameters: dose 10 mg/kg; method in brief: as §3
Rattus norvegicus [6] = assay: Upon intraduodenal administration in rats at a dose of 10 mg/kg, systemic plasma levels calculated after 30 min.; format: functional, organism-based; parameters: dose 10 mg/kg; method in brief: as §3
Rattus norvegicus [7] = assay: Upon intraduodenal administration in rats at a dose of 10 mg/kg, portal plasma levels calculated after 30 min.; format: functional, organism-based; parameters: dose 10 mg/kg; method in brief: as §3
Cathepsin D (Bos taurus) [8] = biological target: T2, Cathepsin D (Bos taurus); assay: Inhibitory activity against cathepsin D in bovine at 1*10e-7 M concentration.; method in brief: as §1
[9] = biological target: Cathepsin D (Homo sapiens) (UniProt P07339); assay: Inhibitory activity against cathepsin D in human at 1*10e-5 M concentration.; method in brief: as §1
Sequence of Cathepsin D (Homo sapiens) (P07339 65-162 limits assumed): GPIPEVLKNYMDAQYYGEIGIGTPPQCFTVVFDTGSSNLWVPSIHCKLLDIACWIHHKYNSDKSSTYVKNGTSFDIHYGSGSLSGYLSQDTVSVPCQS
Sequence of Cathepsin D (Homo sapiens) (P07339 169-412 limits assumed): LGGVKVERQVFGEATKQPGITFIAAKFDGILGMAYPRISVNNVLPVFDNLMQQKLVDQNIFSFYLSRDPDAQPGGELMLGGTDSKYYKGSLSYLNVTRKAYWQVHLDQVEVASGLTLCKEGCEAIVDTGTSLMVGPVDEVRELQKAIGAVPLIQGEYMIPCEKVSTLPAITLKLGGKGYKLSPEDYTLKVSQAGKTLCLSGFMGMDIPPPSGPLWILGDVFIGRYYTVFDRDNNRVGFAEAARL

[10] = biological target: Cathepsin D (Homo sapiens) (UniProt P07339); assay: Inhibitory activity against cathepsin D in human at 1*10e-7 M concentration.; method in brief: as §1
Pepsin A (Homo sapiens) = Pepsin A (Homo sapiens) (UniProt P0DJD9); assay: Inhibitory activity against human pepsin at 1*10e-5 M; format: functional; method in brief: as §2
Sequence of Pepsin A (Homo sapiens) (P0DJD9 63-388 limits assumed): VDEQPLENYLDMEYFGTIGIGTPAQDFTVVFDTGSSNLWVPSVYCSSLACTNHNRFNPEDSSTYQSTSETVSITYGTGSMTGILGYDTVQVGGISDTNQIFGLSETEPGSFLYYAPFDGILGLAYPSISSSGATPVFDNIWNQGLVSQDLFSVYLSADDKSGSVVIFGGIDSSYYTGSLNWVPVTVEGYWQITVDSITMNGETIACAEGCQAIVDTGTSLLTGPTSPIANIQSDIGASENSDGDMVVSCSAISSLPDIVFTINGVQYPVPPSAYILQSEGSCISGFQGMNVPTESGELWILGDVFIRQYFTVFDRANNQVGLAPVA

| SMILES | IC50 (Renin [1]) | IC50 (Renin [2]) | inhibition (Cathepsin D (Bos taurus) [3]) | inhibition (Pepsin A (Sus scrofa)) | Plasma level (Rattus norvegicus [4]) | Plasma level (Rattus norvegicus [5]) | Plasma level (Rattus norvegicus [6]) | Plasma level (Rattus norvegicus [7]) | inhibition (Cathepsin D (Bos taurus) [8]) | inhibition [9] | inhibition [10] | inhibition (Pepsin A (Homo sapiens)) |
| --- | --- | --- | --- | --- | --- | --- | --- | --- | --- | --- | --- | --- |
| CCN1C[C@@H]([C@H](O)[C@H](CC2CCCCC2)NC(=O)[C@H](Cc2cccs2)NC(=O)[C@@H](CC(=O)N2CCOCC2)Cc2ccccc2)OC1=O | 43 nM | 1.5 nM |  |  |  |  |  |  |  |  |  |  |
| CCN1C[C@@H]([C@H](O)[C@H](CC2CCCCC2)NC(=O)[C@H](Cc2c[nH]cn2)NC(=O)[C@@H](CC(=O)N2CCOCC2)Cc2ccccc2)OC1=O |  |  | 2% | 2% | 280 ng/mL | 55 ng/mL | 34 ng/mL | 390 ng/mL |  |  |  |  |
| CCN1C[C@@H]([C@H](O)[C@H](CC2CCCCC2)NC(=O)[C@H](Cc2cscn2)NC(=O)[C@@H](CC(=O)N2CCOCC2)Cc2ccccc2)OC1=O | 8.1 nM | 0.6 nM | 93% | 57% | 1900 ng/mL | 320 ng/mL | 300 ng/mL | 1100 ng/mL | 28% | 100% | 40% | 26% |
| CCN1C[C@@H]([C@H](O)[C@H](CC2CCCCC2)NC(=O)[C@H](Cc2cn(C)cn2)NC(=O)[C@@H](CC(=O)N2CCOCC2)Cc2ccccc2)OC1=O | 58 nM | 7.4 nM |  |  |  |  |  |  |  |  |  |  |
| CCN1C[C@@H]([C@H](O)[C@H](CC2CCCCC2)NC(=O)[C@H](Cc2cc[nH]n2)NC(=O)[C@@H](CC(=O)N2CCOCC2)Cc2ccccc2)OC1=O | 21 nM | 1.1 nM |  |  | 28 ng/mL | 6.7 ng/mL | 7 ng/mL | 58 ng/mL |  |  |  |  |
